Results published in ChEMBL document CHEMBL4043075, “Development of Fluorinated Analogues of Perhexiline with Improved Pharmacokinetic Properties and Retained Efficacy” (J Med Chem, 2017).
Active and inactive are the calls of the source. The rule behind the calls is not given here.

Key:
[1] = Half life in human liver microsomes at 3 uM up to 45 mins in presence of NADPH by LC-MS/MS analysis; assay type: ADME, microsome
[2] = Half life in Sprague-Dawley rat liver microsomes at 3 uM up to 45 mins in presence of NADPH by LC-MS/MS analysis; assay type: ADME, microsome
[3] = Stability of the compound in pH 7.4 PBS buffer at 37 degC after 1 hr; assay type: physicochemical; details: pH 7.4, 1 h
Procedure, shortened: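 Compound incubated 1 h in pH 7.4 PBS at 37 °C, then checked for decomposition.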

[4] = Drug uptake in BALB/c mouse myocardium at 10 mg/kg, po administered via gavage every 24 hrs for 7 days measured 1 hr post last dose by LC-MS/MS analysis; assay type: ADME, organism-based; details: read-out: Drug uptake
Procedure, shortened: (§1)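 Male BALB/c mice, daily oral gavage at 10 mg/kg. Plasma and myocardium sampled 1, 4, 8 and 24 h after dosing, n = 3 per timepoint. […] Myocardium:plasma ratios taken from drug concentration or from AUC. Student's t-test used.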

CYP2D6 = CYP2D6 (Homo sapiens, UniProt P10635); assay: Drug metabolism assessed as human CYP2D6-mediated compound degradation by measuring half life at 5 uM up to 45 mins in presence of NADPH by LC-MS/MS analysis; assay type: ADME
Sequence of CYP2D6 (P10635 whole entry, canonical isoform): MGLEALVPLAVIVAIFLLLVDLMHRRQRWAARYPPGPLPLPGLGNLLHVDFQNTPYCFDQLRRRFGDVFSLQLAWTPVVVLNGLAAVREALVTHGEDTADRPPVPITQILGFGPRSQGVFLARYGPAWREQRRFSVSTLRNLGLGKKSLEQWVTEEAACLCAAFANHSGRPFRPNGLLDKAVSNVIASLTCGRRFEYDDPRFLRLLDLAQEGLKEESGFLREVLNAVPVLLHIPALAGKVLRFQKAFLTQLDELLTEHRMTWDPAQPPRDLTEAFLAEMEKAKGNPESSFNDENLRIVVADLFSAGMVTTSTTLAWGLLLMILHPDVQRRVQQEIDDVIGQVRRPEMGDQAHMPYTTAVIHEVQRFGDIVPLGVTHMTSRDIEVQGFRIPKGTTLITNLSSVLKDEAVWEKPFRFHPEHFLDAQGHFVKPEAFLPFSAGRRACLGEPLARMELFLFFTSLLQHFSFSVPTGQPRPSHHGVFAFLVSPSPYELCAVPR

[5] = molecular target: T1, Carnitine O-palmitoyltransferase 1, muscle isoform (Rattus norvegicus, UniProt Q63704); assay: Inhibition of Wistar rat heart mitochondrial CPT-1 assessed as reduction in conversion of palmitoyl CoA and L-carnitine into palmitoylcarnitine preincubated for 3 mins followed by L-carnitine and palmitoyl CoA addition measured for 3.5 mins by spectrophotometric analysis
T1 sequence (Q63704 whole entry): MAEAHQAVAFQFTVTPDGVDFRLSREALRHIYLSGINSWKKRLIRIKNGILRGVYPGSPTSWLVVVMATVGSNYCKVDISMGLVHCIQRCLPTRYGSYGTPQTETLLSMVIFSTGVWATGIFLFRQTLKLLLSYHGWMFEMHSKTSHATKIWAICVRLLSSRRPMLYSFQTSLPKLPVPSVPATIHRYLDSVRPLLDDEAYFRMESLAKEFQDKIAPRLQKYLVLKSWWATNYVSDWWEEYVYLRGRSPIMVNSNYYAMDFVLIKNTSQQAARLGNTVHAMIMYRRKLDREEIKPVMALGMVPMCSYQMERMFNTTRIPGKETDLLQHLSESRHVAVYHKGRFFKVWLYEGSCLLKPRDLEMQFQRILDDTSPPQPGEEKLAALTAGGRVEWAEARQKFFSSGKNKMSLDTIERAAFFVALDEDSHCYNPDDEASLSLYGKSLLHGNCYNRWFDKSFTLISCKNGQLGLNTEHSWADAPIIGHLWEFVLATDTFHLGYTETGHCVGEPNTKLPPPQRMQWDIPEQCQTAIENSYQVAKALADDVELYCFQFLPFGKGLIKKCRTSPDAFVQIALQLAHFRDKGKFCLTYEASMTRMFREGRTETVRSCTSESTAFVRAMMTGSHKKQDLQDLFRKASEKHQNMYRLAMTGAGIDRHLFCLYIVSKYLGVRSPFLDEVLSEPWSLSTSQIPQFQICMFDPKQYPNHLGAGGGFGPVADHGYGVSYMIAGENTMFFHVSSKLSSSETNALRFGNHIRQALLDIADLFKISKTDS

[6] = Plasma concentration in BALB/c mouse at 10 mg/kg, po administered via gavage every 24 hrs for 7 days measured at 1 hr post last dose by LC-MS/MS analysis; assay type: ADME, organism-based; procedure, shortened: as §1
[7] = Plasma concentration in BALB/c mouse at 10 mg/kg, po administered via gavage every 24 hrs for 7 days measured 4 hrs post last dose by LC-MS/MS analysis; assay type: ADME, organism-based; procedure, shortened: as §1
[8] = Plasma concentration in BALB/c mouse at 10 mg/kg, po administered via gavage every 24 hrs for 7 days measured 8 hrs post last dose by LC-MS/MS analysis; assay type: ADME, organism-based; procedure, shortened: as §1
[9] = Drug uptake in BALB/c mouse myocardium at 10 mg/kg, po administered via gavage every 24 hrs for 7 days measured 4 hrs post last dose by LC-MS/MS analysis; assay type: ADME, organism-based; details: read-out: Drug uptake; procedure, shortened: as §1
[10] = Drug uptake in BALB/c mouse myocardium at 10 mg/kg, po administered via gavage every 24 hrs for 7 days measured 8 hrs post last dose by LC-MS/MS analysis; assay type: ADME, organism-based; details: read-out: Drug uptake; procedure, shortened: as §1
[11] = AUC (0 to 24 hrs) in BALB/c mouse plasma at 10 mg/kg, po administered via gavage every 24 hrs for 7 days measured post last dose by LC-MS/MS analysis; assay type: ADME, organism-based; parameters: dose 10 mg/kg, time < 24 hr, route oral; procedure, shortened: as §1
[12] = AUC (0 to 24 hrs) in BALB/c mouse myocardium at 10 mg/kg, po administered via gavage every 24 hrs for 7 days measured post last dose by LC-MS/MS analysis; assay type: ADME, organism-based; parameters: time < 24 hr, dose 10 mg/kg, route oral; procedure, shortened: as §1
[13] = Plasma concentration in Sprague-Dawley rat at 10 mg/kg, po administered via gavage every 24 hrs measured at 1 hr post dose by LC-MS/MS analysis; assay type: ADME, organism-based
Procedure, shortened: (§2)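 Male Sprague-Dawley rats, daily oral dosing at 10 mg/kg. Plasma sampled at 1, 2, 4, 8 and 24 h after dosing, n = 3 per timepoint. Myocardium measured at 1 and 8 h. Myocardium:plasma ratio taken from drug concentration.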

[14] = Plasma concentration in Sprague-Dawley rat at 10 mg/kg, po administered via gavage every 24 hrs measured at 2 hrs post last dose by LC-MS/MS analysis; assay type: ADME, organism-based; procedure, shortened: as §2
[15] = Plasma concentration in Sprague-Dawley rat at 10 mg/kg, po administered via gavage every 24 hrs measured at 4 hrs post last dose by LC-MS/MS analysis; assay type: ADME, organism-based; procedure, shortened: as §2
[16] = Plasma concentration in Sprague-Dawley rat at 10 mg/kg, po administered via gavage every 24 hrs measured at 8 hrs post last dose by LC-MS/MS analysis; assay type: ADME, organism-based; procedure, shortened: as §2
[17] = Drug uptake in Sprague-Dawley rat myocardium at 10 mg/kg, po administered via gavage every 24 hrs measured at 1 hr post last dose by LC-MS/MS analysis; assay type: ADME, organism-based; details: read-out: Drug uptake; procedure, shortened: as §2
[18] = Drug uptake in Sprague-Dawley rat myocardium at 10 mg/kg, po administered via gavage every 24 hrs measured at 8 hrs post last dose by LC-MS/MS analysis; assay type: ADME, organism-based; details: read-out: Drug uptake; procedure, shortened: as §2
[19] = Ratio of drug level in myocardium to plasma in BALB/c mouse at 10 mg/kg, po administered via gavage every 24 hrs for 7 days measured 1 hr post last dose by LC-MS/MS analysis; assay type: ADME, organism-based; details: myocardium and plasma; procedure, shortened: as §1
[20] = Ratio of drug level in myocardium to plasma in BALB/c mouse at 10 mg/kg, po administered via gavage every 24 hrs for 7 days measured 4 hrs post last dose by LC-MS/MS analysis; assay type: ADME, organism-based; details: myocardium and plasma; procedure, shortened: as §1
[21] = Ratio of drug level in myocardium to plasma in BALB/c mouse at 10 mg/kg, po administered via gavage every 24 hrs for 7 days measured 8 hrs post last dose by LC-MS/MS analysis; assay type: ADME, organism-based; details: myocardium and plasma; procedure, shortened: as §1
[22] = Ratio of drug level in myocardium to plasma in Sprague-Dawley rat at 10 mg/kg, po administered via gavage every 24 hrs measured at 1 hr post dose by LC-MS/MS analysis; assay type: ADME, organism-based; details: myocardium and plasma; procedure, shortened: as §2
[23] = Ratio of drug level in myocardium to plasma in Sprague-Dawley rat at 10 mg/kg, po administered via gavage every 24 hrs measured at 8 hrs post dose by LC-MS/MS analysis; assay type: ADME, organism-based; details: myocardium and plasma; procedure, shortened: as §2
[24] = Ratio of AUC (0 to 24 hrs) in myocardium to plasma in BALB/c mouse at 10 mg/kg, po administered via gavage every 24 hrs for 7 days measured post last dose by LC-MS/MS analysis; assay type: ADME, organism-based; details: myocardium and plasma, read-out: Ratio AUC; procedure, shortened: as §1
Heart [25] = assay: Cardioprotective activity in Langendorff perfused C57BL/6 mouse heart assessed as increase in cardiac contractility at 10 uM perfused for 30 mins in presence of high fat relative to control; assay type: functional
Procedure, shortened: (§3)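 Isolated C57BL/6 hearts (25-30 g) retrogradely perfused at constant 80 mmHg, 37 °C, 95% O2/5% CO2, with modified Krebs containing 1.2 mM sodium palmitate conjugated to 3% BSA. After 10 min stabilisation, 30 min perfusion with control buffer or compound at 2 or 10 µM. LVdP/dt max and min derived from LV pressure over 40 min; mean ± SEM, n = 12-19, 1-way ANOVA with Bonferroni.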

Heart [26] = assay: Cardioprotective activity in Langendorff perfused C57BL/6 mouse heart assessed as increase in cardiac relaxation at 10 uM perfused for 30 mins in presence of high fat relative to control; assay type: functional; procedure, shortened: as §3
Heart [27] = assay: Cardioprotective activity against Langendorff perfused C57BL/6 mouse heart assessed as lusitropic effect at 10 uM measured for 40 mins reperfusion period in presence of high fat; assay type: functional, tissue-based; procedure, shortened: as §3
Heart [28] = assay: Cardioprotective activity in Langendorff perfused C57BL/6 mouse heart perfused for 30 mins in presence of high fat; assay type: functional, tissue-based

In the case of `C1CCC(CC(C2CCCC2)C2CC2)NC1` (stereo not drawn), the half-life at 3 µM [1] is reported as 0.45 h, the half-life at 3 µM [2] is reported as 0.05 h and the Stability [3] is reported as “Stable”.

Molecule `FC1(F)CCC(C(CC2CCCCN2)C2CCCCC2)CC1` (stereo not drawn) has a concentration at 1 h [4] of 3730 ng/mL, a half-life at 3 µM [1] greater than 8.33 h and a half-life at 3 µM [2] of 1.2 h. It also gave a half-life at 5 µM (CYP2D6) of 1.73 h, an IC50 [5] of 45 µM and a concentration at 1 h [6] of 346 ng/mL. The concentration at 4 h [7] was 172 ng/mL, the concentration at 8 h [8] was 192 ng/mL and the concentration at 4 h [9] was 1880 ng/mL. For the same molecule, the concentration at 8 h [10] was 1830 ng/mL, the AUC at 24 h [11] was 3760 ng·h/mL and the AUC at 24 h [12] was 32400 ng·h/mL. The concentration at 1 h [13] was 386 ng/mL, the concentration at 2 h [14] was 375 ng/mL and the concentration at 4 h [15] was 297 ng/mL. The concentration at 8 h [16] was 179 ng/mL, the concentration at 1 h [17] was 5910 ng/mL and the concentration at 8 h [18] was 1290 ng/mL. It also gave a Kp at 1 h [19] of 10.7, a Kp at 4 h [20] of 10.9 and a Kp at 8 h [21] of 9.5. The Kp at 1 h [22] was 15.3, the Kp at 8 h [23] was 7.2 and the Kp [24] was 8.6. For the same molecule, the “fold change (FC)” value (Heart [25]) was 1.8, the “fold change (FC)” value (Heart [26]) was 2.7 and the Activity (Heart [27]) was “Active”. The Stability [3] was “Stable” and the Activity (Heart [28]) was “Dose-dependent effect”.

In the case of `FC1(F)CCC(C(CC2CCCCN2)C2CCC(F)(F)CC2)CC1` (stereo not drawn), the half-life at 3 µM [1] is reported as greater than 66.7 h, the half-life at 3 µM [2] is reported as greater than 25 h and the half-life at 5 µM (CYP2D6) is reported as greater than 2.5 h. The IC50 [5] was 88 µM and the Stability [3] was “Stable”.

Molecule `CC(C)(COP(=O)(O)OP(=O)(O)OC[C@H]1O[C@@H](n2cnc3c(N)ncnc32)[C@H](O)[C@@H]1OP(=O)(O)O)[C@@H](O)C(=O)NCCC(=O)NCCSC(=O)CC(=O)O` [MALONYL-COENZYME A] has an IC50 [5] of 1.2 µM.

For `C1CCC(C(CC2CCCCN2)C2CCOCC2)CC1` (stereo not drawn), the half-life at 3 µM [1] was 1.4 h, the half-life at 3 µM [2] was 0.517 h and the half-life at 5 µM (CYP2D6) was 0.117 h. For the same molecule, the IC50 [5] was 715 µM and the Stability [3] was “Stable”.
